This is a sample that favours compounds with a hit; in the whole collection about 3.8% have one here.
RGS4 inh: RGS4 inhibitors, primary screen, cell-based, HEK293 M3R inducible RGS4, calcium flux. Fluo-4 calcium flux; stronger effect = higher value; triggered by carbachol at its EC20. B-score at 10 µM. 310,000 compounds, 0.45% hits;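 active = B-score, a plate-corrected calcium signal, over three deviations above library mean, with baseline fluorescence within five deviations of library mean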;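 also: RGS4 expression induced by doxycycline in cells with stable M3 receptor; B-score is computed from the integrated fluorescence ratio over baseline after carbachol; higher B-score means a larger calcium signal and so more RGS4 inhibition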
Target sequence (P49798 whole entry, looked up): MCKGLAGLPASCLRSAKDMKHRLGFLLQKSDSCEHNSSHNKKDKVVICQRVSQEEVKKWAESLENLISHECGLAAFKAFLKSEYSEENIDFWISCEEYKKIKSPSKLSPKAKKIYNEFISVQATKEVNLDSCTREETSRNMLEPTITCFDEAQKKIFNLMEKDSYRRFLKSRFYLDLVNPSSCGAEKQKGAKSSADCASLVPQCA
Hep lipid drop: inhibitors of hepatocyte lipid droplet formation, primary screen, imaging, high-throughput imaging, BODIPY stain; AML12 mouse hepatocytes, oleate lipid droplets; inhibition, % at 6.5 µM; 240,000 compounds, 0.4% hits; AID 1656, 2009;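 active = lipid droplet intensity inhibited by at least 50%, with more than 500 cells counted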
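Test system: AML12 hepatocytes (mouse); reagent: oleate loading, 100 µM; dosing: one dose, 6.5 µM compound; incubation: overnight exposure; signal: fluorescence imaging, 20x objective, two fields per well; read-out basis: % inhibition of corrected integrated BODIPY droplet signal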
MrgX1 ag: agonists of human MrgX1 receptor, primary screen, HEK293 cells, Fluo-4 calcium flux | 310,000 compounds, 0.44% hits | Fluo-4 calcium fluorescence, agonist mode; stronger effect = higher value | B-score at 10 µM;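 active = calcium response B-score plate-corrected fluorescence ratio at least 3 library SD, with starting fluorescence B-score inside 5 SD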
Target sequence (Q96LB2 whole entry, looked up): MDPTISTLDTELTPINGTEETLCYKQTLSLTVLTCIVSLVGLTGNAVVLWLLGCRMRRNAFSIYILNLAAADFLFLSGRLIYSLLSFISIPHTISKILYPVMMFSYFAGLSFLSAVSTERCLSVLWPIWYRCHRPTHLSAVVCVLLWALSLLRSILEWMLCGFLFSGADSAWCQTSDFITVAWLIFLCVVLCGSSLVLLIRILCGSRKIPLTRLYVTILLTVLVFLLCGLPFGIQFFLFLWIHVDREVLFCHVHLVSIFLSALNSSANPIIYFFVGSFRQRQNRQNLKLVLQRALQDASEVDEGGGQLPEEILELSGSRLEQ
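System – MrgX1-expressing HEK293 cells · Incubation – cells plated overnight, dye loaded 0.5 h 37 °C, 0.5 h room temperature · Technique – kinetic Fluo-4 NW fluorescence of intracellular calcium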
MrgX1 PAM: positive allosteric modulators of MrgX1, primary screen, HEK293 cells, Fluo-4 calcium flux; FDSS; stronger effect = higher value; AID 588675, 2011; Mas-related G-protein coupled receptor member X1 (Homo sapiens), Q96LB2; 310,000 compounds, 0.63% hits; B-score at 10 µM;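 active = plate-corrected calcium response at least 3 library SD above typical, normal starting fluorescence, not activating the receptor alone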;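 also: compound read alongside a low EC10 to EC30 dose of BAM8-22 agonist; peak minus trough fluorescence over baseline measured at the second addition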
RGS4 pot: RGS4 potentiators or activators, primary screen, cell-based, HEK293 M3R inducible RGS4, calcium flux; carbachol calcium flux Fluo4; stronger effect = lower value; B-score at 10 µM; 310,000 compounds, 0.92% hits; AID 463111, 2010;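 active = B-score of the integrated calcium signal more than 4 SD below the library mean, with starting fluorescence not abnormally high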;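 also: negative B-score means reduced calcium response which marks RGS4 activation or potentiation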
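test system = M3R-expressing HEK293 line, RGS4 induced by doxycycline | probe or stimulus = carbachol at ECmax as muscarinic agonist stimulus | timing = dye loading 30 min 37 °C, buffer rest 30 min RT | signal = calcium dye Fluo4 fluorescence | evaluation = B score from integrated fluorescence ratio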
MrgX1 antag: antagonists of human MrgX1 receptor, primary screen, HEK293 cells, Fluo-4 calcium flux | Mas-related G-protein coupled receptor member X1 (Homo sapiens), Q96LB2 | BAM8-22 antagonism; stronger effect = lower value | B-score at 10 µM | 310,000 compounds, 1.3% hits | AID 588676, 2011;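 active = calcium-response B-score plate-corrected more than 3 library SD below zero, starting fluorescence within 5 deviations, no agonist response on first addition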;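 also: peak minus trough fluorescence over baseline after final BAM8-22 challenge near maximal dose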
The depositor's hits bear a star; i = inactive; · = no result shown.

SMILES	RGS4 inh	Hep lipid drop	MrgX1 ag	MrgX1 PAM	RGS4 pot	MrgX1 antag
O=C1/C(=C/c2ccccc2F)SC(=S)N1CC(=O)N1CCCCC1c1cccnc1 (configuration not stated)	i	-15.9	i	i	i	i
Nc1ncnc(Oc2cccc3cccnc23)c1[N+](=O)[O-]	i	-2.6	i	i	i	-4.98*
Nc1ccc(-c2nc(-c3ccccc3)nc3ccccc23)cc1	i	10.8	i	i	i	i
Cc1ccc(C(=O)NC(=S)NNC(=O)COc2ccc([N+](=O)[O-])cc2)cc1	i	7.1	i	6.94*	i	i
C/C=C(/C)C(=O)O[C@H]1[C@@H](O)c2c(ccc3ccc(=O)oc23)OC1(C)C	i	-7.2	i	i	i	i
CCCOC(=O)c1ccc(NC(=O)C2C3C=CC(O3)C2C(=O)O)cc1 (configuration not stated)	i	·	i	7.93*	i	i
N#CC1(C#N)[C@@H](C(=O)C23CC4CC(CC(C4)C2)C3)C12CCOCC2	i	5.8	i	i	i	-6.56*
CC(C)NC(=O)c1sc(=S)n2c1[nH]c(=O)c1ccc(C(=O)NCCc3ccc(Cl)cc3)cc12	i	-7.0	i	i	-8.22*	-5.9*
COc1ccc(/C=C2\CCCC(C(=O)C(F)(F)F)=C2O)cc1	i	-2.6	i	i	i	i
COc1ccc(CCNC(=O)C(=O)NCC2CCCN2S(=O)(=O)c2ccccc2)cc1OC (configuration not stated)	i	·	i	i	-9.41*	i
COc1ccc(C(=O)CN2C(=O)NC3(CCCc4ccccc43)C2=O)cc1 (configuration not stated)	i	·	i	i	-7.5*	i
COc1ccc(S(=O)(=O)N2CCSC2C)cc1C (configuration not stated)	i	0.5	i	i	i	i
CCC(C)N(CCNC(=O)CC1Oc2ccc(C)cc2NC1=O)C1CCCCC1 (configuration not stated)	i	·	i	i	-7.33*	i
CC(C)NC[C@@H](O)c1ccc(O)c(O)c1	i	5.8	31.9*	i	i	i
COc1ccc(C)cc1Nc1n[n+](-c2ccccc2)c(-c2ccc(N(C)C)cc2)s1	i	-64.8	33.6*	i	i	i
O=C(NCCc1ccc(F)cc1)C(=O)NCC1CCCN1S(=O)(=O)c1cccs1 (configuration not stated)	i	·	i	i	-7.18*	i
CC(C)(C)[C@@H]1CCC(=O)N(CC[C@H](N=[N+]=[N-])c2ccccc2)CC1	i	-4.6	i	i	i	i
COCc1cc(CN2CCCC(C(=O)c3cccc(C(F)(F)F)c3)C2)ccc1OC (configuration not stated)	i	8.5	i	i	i	i
Clc1ccc(CN2CCN(c3ncccn3)CC2)cc1	i	-2.5	i	i	i	i
COc1cccc(CN(C)C(=O)c2cc(-c3cccs3)nc3ccccc23)c1	i	-22.9	i	i	-9.1*	i
Cc1ccc(C)c(OC(=O)c2cncc(Br)c2)c1	i	-6.6	i	i	i	i
CC1(C)CC(=O)c2sc(NS(=O)(=O)c3ccc([N+](=O)[O-])cc3)nc2C1	i	-1.2	i	8.02*	i	i
COc1ccc(/C=C/C(=O)NC(=S)NNC(=O)c2c(-c3ccccc3)noc2C)cc1	i	8.0	28.9*	i	i	i
O=C(CCSc1ccc(Cl)cc1)N1CCN(c2ccc(O)cc2)CC1	i	-8.2	i	i	-7.16*	i
COc1cccc(-c2ccc(NC(=O)C3CCCN(Cc4cnc(C)n4C)C3)cc2)c1 (configuration not stated)	i	15.2	i	i	-7.09*	i
SMILES	RGS4 inh	Hep lipid drop	MrgX1 ag	MrgX1 PAM	RGS4 pot	MrgX1 antag
CN(Cc1ccccc1)C1(CNC(=O)CCC(F)(F)F)Cc2ccccc2C1	i	-2.9	i	i	i	i
CCN(CC)c1ccc(NC(=O)c2ccc3c(c2)c(C)c(C)n3C)cc1	i	71.2*	i	i	i	i
COc1cc(NC(=O)C2COc3ccccc3O2)c(OC)cc1Cl (configuration not stated)	i	·	i	i	i	i
O=C(CCCN1C(=O)S/C(=C/C=C/c2ccccc2)C1=O)Nc1ccc(C(=O)O)cc1	i	-9.7	i	i	i	i
O=[N+]([O-])c1ccc(O)c(-c2cc(C(F)(F)F)nc(-c3ccccc3)n2)c1	i	-22.7	i	i	i	-5.62*
O=C(Nc1ccccc1C(=O)O)c1cccc(NC(=O)c2ccccc2Cl)c1	i	9.5	i	i	-7.01*	i
Cc1ccc(NC(=O)CN(C)S(=O)(=O)c2ccc3c(c2)n(C)c(=O)c(=O)n3C)cc1	i	-2.5	i	i	i	i
Cc1noc(C)c1C(=O)NCc1ccccc1F	i	-16.5	i	i	i	i
O=[N+]([O-])c1ccc(N/N=C/c2sc(N3CCOCC3)nc2-c2ccccc2)c(S(=O)(=O)Nc2ccc(Cl)cc2)c1	i	-23.9	·	·	-7.45*	·
Cc1noc(C)c1CSCC(=O)Nc1nc2ccc(F)cc2s1	i	·	i	i	i	i
COc1ccc(OC)c(CCNC(=O)c2ccc3c(=O)[nH]c4c(C(=O)NC(C)C)sc(=S)n4c3c2)c1	i	-27.1	i	i	-8.75*	-8.04*
COc1ccc(-n2nc(C(=O)NCC(=O)NCCCN3CCOCC3)c3ccccc3c2=O)cc1OC	i	-1.2	i	i	i	i
CCOC(=O)CSc1nc2sc3c(c2c(=O)n1C1CCCCC1)CCN(C)C3	i	-4.3	i	i	-10.5*	i
COc1cc2[nH]c(=O)n(CCC(=O)NCCCN3CCN(c4ccccc4F)CC3)c(=O)c2cc1OC	i	-15.8	i	i	i	i
C/C(=N/N=C(/N)SCc1ccccc1)C(C)(C)C	i	0.7	i	9.86*	i	i
